Runt-CBFb FRET: Runt domain-CBFb interaction inhibition; Q01196+Q13951; Cerulean-Runt/Venus-CBFb FRET ratio 530/480, 1 h; inhibition, % at 20 µM; actives 0.46% (n = 220,000); AID 1496;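 active means inhibition over about 50% at 20 µM in the single-dose screen, limit read from the data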
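Schedule: protein complex preformed 1 h, compound exposure 1 h, room temperature, dark; test system: Cerulean-labeled Runt domain protein; amount: 100 nM per protein; buffer or medium: Tris 50 mM pH 7.5, KCl, K2SO4, 0.01% BSA; read-out: loss of energy transfer signal; detection: FRET fluorescence; controls: 5 µM unlabeled CBFb as full-inhibition high control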
TNF death inh: inhibitors of TNF-alpha induced necroptosis in Jurkat FADD-/- cells. Jurkat FADD-/- TNF necroptosis rescue, ATP luminescence, 24 h; 0 = TNF only, 100 = no-TNF cells. activation (protection from cell death), % at 10 µM. actives 0.068% (n = 220,000). AID 463075;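 active means activation, meaning protection from cell death, of at least 50% relative to plate controls; inactive means activation below 50%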;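 further: necroptosis triggered by 40 ng/mL TNF-alpha added together with compound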
Hck-Nef inh: human Hck-Nef kinase inhibition. inhibition, % at 20 µM. Recombinant Hck-YEEI plus Nef, Z-Lyte FRET kinase assay. P08631. AID 463187. actives 0.68% (n = 220,000);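 active means Hck-Nef kinase inhibition above about 50%, limit read from the data; inactive means inhibition below that limit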
Target sequence (P08631 whole entry, looked up): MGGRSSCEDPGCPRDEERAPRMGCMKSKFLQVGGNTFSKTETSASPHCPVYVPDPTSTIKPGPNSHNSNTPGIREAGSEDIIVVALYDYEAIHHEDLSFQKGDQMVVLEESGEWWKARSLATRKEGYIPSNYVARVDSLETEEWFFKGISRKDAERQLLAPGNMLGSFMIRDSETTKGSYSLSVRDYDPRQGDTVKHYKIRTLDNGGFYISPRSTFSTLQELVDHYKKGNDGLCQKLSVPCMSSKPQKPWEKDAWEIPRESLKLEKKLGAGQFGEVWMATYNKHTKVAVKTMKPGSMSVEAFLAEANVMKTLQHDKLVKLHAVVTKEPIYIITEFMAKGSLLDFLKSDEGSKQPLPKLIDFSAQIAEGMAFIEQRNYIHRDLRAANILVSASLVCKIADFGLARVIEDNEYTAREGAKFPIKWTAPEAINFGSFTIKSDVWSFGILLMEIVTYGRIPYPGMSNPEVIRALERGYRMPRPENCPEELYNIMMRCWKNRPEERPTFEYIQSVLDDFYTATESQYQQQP
RanGTP-Impb inh: disruptors of Ran-importin-beta complex formation – biochemical, FRET, CFP-Ran, YFP-importin-beta, homogeneous, primary screen. cell-free CFP-Ran/YFP-importin-beta FRET ratio. inhibition, % (no concentration beside the values). actives 1.1% (n = 300,000);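 active means more than half of the replicate wells show a fall in the fluorescence ratio signal beyond about 16%, limit read from the data, passing the limit was not always enough; inconclusive means exactly half of the replicate wells pass the set limit; inactive means fewer than half of replicates pass the limit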
zVAD death inh: L929 zVAD cell death inhibition. actives 0.38% (n = 220,000). viability rescue, % at 10 µM. AID 1377. L929 zVAD necroptosis rescue, ATP luminescence, 24 h; with zVAD 60 µM;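 active means activation, scaled between plate controls, above about 75%, limit read from the data; inactive means activation under that limit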
Runt-SMMHC FRET: blocks binding of human RUNX1 Runt domain to CBFb-SMMHC; Cerulean-Runt/Venus-CBFb-SMMHC FRET ratio 530/480, 1 h; Q01196+Q13951; inhibition, % at 20 µM; actives 0.74% (n = 220,000);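 active means mean inhibition across duplicate retests at 20 µM reaching about 50%, limit read from the data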;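 further: inhibitors lower the FRET ratio by blocking Runt binding to CBFb-SMMHC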
zVAD death conf: confirmed blocker of zVAD induced death in L929 cells. actives 16% (n = 760). shares compounds with zVAD death inh. AID 463117. L929 zVAD-induced necroptosis rescue, ATP luminescence, 24 h. activation (protection from necroptosis), % at 10 µM;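 active means mean protection from necroptosis of at least 50% over duplicate tests; inactive means mean protection below 50%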
A number is an active result. Most compounds without a hit are left out; they make up all but 2.1% or so of the library.

Results for CC(=O)Nc1cc(-c2ccc(F)cc2)[nH]n1 ?
Runt-CBFb FRET: inactive; TNF death inh: inactive; Hck-Nef inh: inactive; RanGTP-Impb inh: inactive; zVAD death inh: 76; Runt-SMMHC FRET: inactive; zVAD death conf: inactive

What do the screens show for `C(=N\Nc1nc2ccccc2s1)/c1ccco1`?
Runt-CBFb FRET: inactive; TNF death inh: inactive; Hck-Nef inh: inactive; RanGTP-Impb inh: inactive; zVAD death inh: 94; Runt-SMMHC FRET: inactive; zVAD death conf: inactive

Results for CSc1nnc(-c2sc3cc(C(F)(F)F)cnc3c2-c2ccccc2)n1C ?
Runt-CBFb FRET: inactive; TNF death inh: inactive; Hck-Nef inh: inactive; RanGTP-Impb inh: inconclusive; zVAD death inh: inactive; Runt-SMMHC FRET: inactive

What do the screens show for `CCNc1cc(Cl)nc(SC)n1`?
Runt-CBFb FRET: inactive; TNF death inh: inactive; Hck-Nef inh: inactive; RanGTP-Impb inh: inactive; zVAD death inh: inactive; Runt-SMMHC FRET: inactive

How did COCC(=O)n1nc(-c2ccccc2)nc1NCc1cccs1 do in these assays?
Runt-CBFb FRET: inactive; TNF death inh: inactive; Hck-Nef inh: inactive; zVAD death inh: 81.6; Runt-SMMHC FRET: inactive; zVAD death conf: inactive

What do the screens show for `COc1ccc(OCCN2C(=O)c3ccccc3C2=O)cc1`?
Runt-CBFb FRET: inactive; TNF death inh: inactive; Hck-Nef inh: inactive; RanGTP-Impb inh: inactive; zVAD death inh: inactive; Runt-SMMHC FRET: inactive

Results for CCCC(=O)n1nc(-c2cccnc2)nc1NCc1ccc(OC)cc1 ?
Runt-CBFb FRET: inactive; TNF death inh: inactive; Hck-Nef inh: inactive; RanGTP-Impb inh: inactive; zVAD death inh: 79.6; Runt-SMMHC FRET: inactive; zVAD death conf: inactive

What do the screens show for `Cc1cccc(OCCCC(=O)Nc2nccs2)c1`?
Runt-CBFb FRET: inactive; TNF death inh: inactive; Hck-Nef inh: inactive; RanGTP-Impb inh: inactive; zVAD death inh: 89.1; Runt-SMMHC FRET: inactive; zVAD death conf: inactive

How did CCCC(NC(=O)CCc1c(C)c2cc3c(-c4ccccc4)coc3cc2oc1=O)C(=O)O (stereo unspecified) do in these assays?
RanGTP-Impb inh: inactive

Results for CCCNC(=O)c1ccc2c(=O)n3c(-c4ccc(C)cc4)csc3nc2c1 ?
Runt-CBFb FRET: inactive; TNF death inh: inactive; Hck-Nef inh: inactive; RanGTP-Impb inh: inactive; zVAD death inh: inactive; Runt-SMMHC FRET: inactive

How did COc1cccc2oc3ccc(C#CC4(N)CCCCC4)cc3c(=O)c12 do in these assays?
RanGTP-Impb inh: inactive

What do the screens show for `Cc1ccc(S(=O)(=O)Nc2cccc3ncccc23)s1`?
Runt-CBFb FRET: inactive; TNF death inh: inactive; Hck-Nef inh: inactive; RanGTP-Impb inh: inactive; zVAD death inh: 75.3; Runt-SMMHC FRET: inactive; zVAD death conf: inactive

How did Cn1c(/C=C/c2ccccc2)nc2ccccc21 do in these assays?
Runt-CBFb FRET: inactive; TNF death inh: inactive; Hck-Nef inh: inactive; RanGTP-Impb inh: inactive; zVAD death inh: inactive; Runt-SMMHC FRET: inactive

How did Cc1ccc2c(c1)C(=C(C#N)C#N)C(=O)N2CCN1CCCCC1 do in these assays?
Runt-CBFb FRET: inactive; TNF death inh: inactive; Hck-Nef inh: inactive; RanGTP-Impb inh: inactive; zVAD death inh: 89.8; Runt-SMMHC FRET: inactive; zVAD death conf: inactive

How did CCOc1cc(-c2c(C#N)c(N)nc3c2CCc2ccccc2-3)ccc1O do in these assays?
Runt-CBFb FRET: inactive; TNF death inh: inactive; Hck-Nef inh: inactive; RanGTP-Impb inh: inactive; zVAD death inh: inactive; Runt-SMMHC FRET: inactive

What do the screens show for `CCN(CC)CCCNC(=O)c1cc2c(=O)n(C)c3ccccc3c2n1C`?
Runt-CBFb FRET: inactive; TNF death inh: inactive; Hck-Nef inh: inactive; RanGTP-Impb inh: inactive; zVAD death inh: 77; Runt-SMMHC FRET: inactive; zVAD death conf: inactive

How did COc1cccc(CNC(=O)C2CCC(CNc3nc(=S)[nH]c4ccccc34)CC2)c1 (stereo unspecified) do in these assays?
Runt-CBFb FRET: inactive; TNF death inh: inactive; Hck-Nef inh: inactive; RanGTP-Impb inh: inactive; zVAD death inh: inactive; Runt-SMMHC FRET: inactive

How did Cc1cccnc1NC(=O)Nc1ccc(F)cc1 do in these assays?
Runt-CBFb FRET: inactive; TNF death inh: inactive; Hck-Nef inh: inactive; RanGTP-Impb inh: inactive; zVAD death inh: 81.9; Runt-SMMHC FRET: inactive; zVAD death conf: inactive

What do the screens show for `Cc1ccc(Nc2cc(C)nn2-c2nc(C)cc(=O)[nH]2)cc1`?
TNF death inh: inactive; Hck-Nef inh: inactive; RanGTP-Impb inh: inactive; zVAD death inh: 77.7; Runt-SMMHC FRET: inactive; zVAD death conf: 52.5

What do the screens show for `O=C(CSc1nn(-c2ccc(Cl)cc2)c(=S)s1)NCC1CCCO1` (stereo unspecified)?
Runt-CBFb FRET: inactive; TNF death inh: inactive; Hck-Nef inh: inactive; RanGTP-Impb inh: inactive; zVAD death inh: inactive; Runt-SMMHC FRET: inactive

What do the screens show for `COc1ccc2cc(C(=O)NCc3ccccc3)c(=Nc3ccc(C(=O)O)cc3)oc2c1`?
Runt-CBFb FRET: inactive; TNF death inh: inactive; Hck-Nef inh: inactive; RanGTP-Impb inh: inactive; zVAD death inh: 75.6; Runt-SMMHC FRET: inactive; zVAD death conf: inactive

What do the screens show for `N#C/C(=C(\O)c1ccco1)c1ccccn1`?
Runt-CBFb FRET: inactive; TNF death inh: inactive; Hck-Nef inh: inactive; RanGTP-Impb inh: inactive; zVAD death inh: 105; Runt-SMMHC FRET: inactive; zVAD death conf: 57

What do the screens show for `COc1ccc(N=Cc2c(O)[nH]c3ccccc23)cc1`?
TNF death inh: inactive; Hck-Nef inh: inactive; RanGTP-Impb inh: inactive; zVAD death inh: 77.3; Runt-SMMHC FRET: inactive; zVAD death conf: 76.4

What do the screens show for `CC(C)(C)c1ccc(-c2nc(C#N)c(NCc3cccnc3)o2)cc1`?
Runt-CBFb FRET: inactive; TNF death inh: inactive; Hck-Nef inh: inactive; RanGTP-Impb inh: inactive; zVAD death inh: 78.3; Runt-SMMHC FRET: inactive; zVAD death conf: inactive

How did Cc1ccc(NC(=O)CSc2nnnn2-c2ccc3c(c2)OCO3)cc1C do in these assays?
Runt-CBFb FRET: inactive; TNF death inh: inactive; Hck-Nef inh: inactive; RanGTP-Impb inh: inactive; zVAD death inh: 79.0; Runt-SMMHC FRET: inactive; zVAD death conf: 74.2

Results for CCn1c(=O)cc(SCC(=O)Nc2ccc(OC)c(OC)c2)c2ccccc21 ?
Runt-CBFb FRET: inactive; TNF death inh: inactive; Hck-Nef inh: inactive; RanGTP-Impb inh: inactive; zVAD death inh: inactive; Runt-SMMHC FRET: inactive

What do the screens show for `O=C(NC12CC3CC(CC(C3)C1)C2)c1ccc(-c2ccc(Cl)cc2)o1`?
Runt-CBFb FRET: inactive; TNF death inh: inactive; Hck-Nef inh: inactive; RanGTP-Impb inh: inactive; zVAD death inh: 81.6; Runt-SMMHC FRET: inactive; zVAD death conf: inactive

What do the screens show for `CC1CCc2nc(NC(=O)C3CC3)sc2C1` (stereo unspecified)?
Runt-CBFb FRET: inactive; TNF death inh: inactive; Hck-Nef inh: inactive; RanGTP-Impb inh: inactive; zVAD death inh: 78.0; Runt-SMMHC FRET: inactive; zVAD death conf: inactive

What do the screens show for `CN(C)c1nnnn1-c1ccccc1Oc1ncc(C(F)(F)F)cc1Cl`?
Runt-CBFb FRET: inactive; TNF death inh: inactive; Hck-Nef inh: inactive; RanGTP-Impb inh: inactive; zVAD death inh: inactive; Runt-SMMHC FRET: inactive

Screening data (PubChem BioAssay)
